According to paper PMC6447045 (Nature chemical biology, 2019):

Key:
[1] = tested on: HIF-2 (EPO and NDRG1) and HIF-1 (PGK1) target genes in Hep3B cells; test: qPCR in Hep3B cells, PHD inhibitors and HIF-2α agonist co-treatment; format: cell-based; conditions: 10 μM PHD inhibitor alone
How it was run: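 Hep3B cells were grown in DMEM with 10% FBS in 6-well plates. They were pretreated with 10 μM molidustat or roxadustat for 8 h, then 5 μM agonist was added (final DMSO 0.1%). After a further 24 h, RNA was isolated and reverse-transcribed. Target mRNAs were quantified by SYBR Green real-time PCR and normalized to ACTB in the same sample.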

[2] = tested on: HIF-2 target genes in 786-O cells; test: qPCR of endogenous HIF-2 target genes in 786-O cells; format: cell-based; conditions: 24 hours, PT2385 0.01-10 μM, T1001, M1001, M1002 10 μM
How it was run: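 786-O cells were grown in RPMI1640 with 10% FBS in 6-well plates at 37 °C, 5% CO2. Compound was given at various concentrations with 0.1% DMSO, and DMSO alone served as control. After 24 h, RNA was isolated and converted to cDNA. SYBR Green real-time PCR was normalized to ACTB. Values are mean ± s.d., n=3 independent cultures.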

[3] = tested on: HIF-2 and HIF-1 target genes in Hep3B cells; test: qPCR of HIF target genes in Hep3B cells under hypoxia; format: cell-based; conditions: hypoxia (1% O2), 10 μM, 8 h
HIF-1α-ARNT heterodimer = HIF-1α-ARNT heterodimer (Mus musculus, UniProt Q61221); test: TR-FRET-based in vitro binding assay, HIF-1α-ARNT; format: biochemical

For O=c1c(-n2ccnn2)c[nH]n1-c1cc(N2CCOCC2)ncn1 [molidustat], the “effect on HIF-1 selective target gene (PGK1)” value [1] was “relatively small effects” and the “increase of expression of HIF-2 target genes (EPO and NDRG1)” value [1] was 3–5 fold.

For Cc1nc(C(=O)NCC(=O)O)c(O)c2ccc(Oc3ccccc3)cc12 [roxadustat], the “effect on HIF-1 selective target gene (PGK1)” value [1] was “relatively small effects” and the “increase of expression of HIF-2 target genes (EPO and NDRG1)” value [1] was 3–5 fold.

With CS(=O)(=O)c1ccc(Oc2cc(F)cc(C#N)c2)c2c1[C@H](O)C(F)(F)C2 [PT2385, (S)-3-((2,2-Difluoro-1-hydroxy-7-(methylsulfonyl)-2,3-dihydro-1 H-inden-4-yl)oxy)-5-fluorobenzonitrile] the “effect on expression of endogenous HIF-2 target genes” value [2] was “dose-dependent inhibitory activity”, the “effect on expression of HIF-2 specific and HIF-1 specific genes” value [3] was “decreased the expression of HIF-2 specific genes (VEGF, EPO and NDRG1) but not the HIF-1 specific gene (PGK1)” and the “effect on HIF-1α-ARNT subunit interactions” value (HIF-1α-ARNT heterodimer) was “no PT2385 effect”.
